Screens deposited in PubChem BioAssay by several laboratories.
NR2E3 ag-1 – agonists of human nuclear receptor NR2E3; 320,000 compounds, 0.12% hits; Q9Y5X4; GST-NR2E3/biotin-RetCOR TR-FRET, 1536-well; inhibition of corepressor binding, % at 4.78 µM;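 active means percent inhibition above the cutoff of mean plus 3 SD of all tested compounds, set per screening campaign, cut at about 20% in these data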
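system = GST-tagged NR2E3 plus biotinylated RetCOR corepressor | input = 1.35 nM GST-NR2E3 | also added = 7 nM biotin-RetCOR | schedule = 5 h incubation at 4 °C | measured by = TR-FRET with europium anti-GST and streptavidin-D2, 340 nm excitation | read-out = percent loss of FRET ratio relative to control wells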
ADAM17 inh – ADAM17 inhibition, QFRET primary screen; P78536; recombinant ADAM17, EDANS/DABCYL FRET peptide cleavage; inhibition, % at 6.95 µM; 370,000 compounds, 0.83% hits;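 active means inhibition above the mean of compounds lying between control limits plus 3 SD, set per campaign, cut at about 8.5% in these data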
Target sequence (P78536 215-824 limits assumed): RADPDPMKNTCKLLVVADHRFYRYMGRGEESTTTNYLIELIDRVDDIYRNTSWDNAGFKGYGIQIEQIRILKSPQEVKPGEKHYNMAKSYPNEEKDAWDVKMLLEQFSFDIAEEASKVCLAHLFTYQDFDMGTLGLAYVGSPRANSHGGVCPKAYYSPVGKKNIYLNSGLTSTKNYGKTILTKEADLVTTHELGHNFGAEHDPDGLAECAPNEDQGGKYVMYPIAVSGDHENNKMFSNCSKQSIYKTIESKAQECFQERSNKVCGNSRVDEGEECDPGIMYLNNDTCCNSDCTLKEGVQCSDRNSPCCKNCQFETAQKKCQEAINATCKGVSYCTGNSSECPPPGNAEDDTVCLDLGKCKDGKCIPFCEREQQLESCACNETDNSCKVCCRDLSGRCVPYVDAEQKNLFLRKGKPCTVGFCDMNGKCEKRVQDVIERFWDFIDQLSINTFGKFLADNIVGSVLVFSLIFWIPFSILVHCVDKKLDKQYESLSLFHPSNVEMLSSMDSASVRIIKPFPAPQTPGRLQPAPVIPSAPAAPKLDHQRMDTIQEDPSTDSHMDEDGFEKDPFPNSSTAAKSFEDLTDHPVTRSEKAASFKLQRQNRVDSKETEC
NR2E3 ag-2 – agonists of human NR2E3 nuclear receptor | 360,000 compounds, 0.35% hits | Q9Y5X4 | inhibition of corepressor binding, % at 3.98 µM | CHO-S Gal4-NCOR/VP16-NR2E3 two-hybrid, luciferase;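 active means inhibition above the mean of all tested compounds plus 3 SD, cut at about 70% in these data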;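 further: higher means lower luciferase signal from less NR2E3 corepressor binding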
KLK7 zymogen act – activates the human kallikrein-7 zymogen | purified proKLK7, EDANS-DABCYL substrate fluorescence; 100% is mature enzyme control, 0% vehicle | activation, % at 7 µM | P49862 | 370,000 compounds, 0.9% hits;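 active means activation above the mean of all tested compounds plus 3 SD, computed per campaign excluding outliers beyond control limits, cut at about 13% in these data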
ADAM10 inh – inhibitors of human ADAM10 | O14672 | recombinant ADAM10, EDANS/DABCYL FRET peptide cleavage, 3 h | inhibition, % at 7 µM | 370,000 compounds, 0.62% hits;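 active means inhibition above a per-campaign cutoff equal to the mean of compounds falling between control-based bounds plus 3 SD, cut at about 20% in these data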
GASC-1 inh – blocks human GASC-1 demethylase activity | Q9H3R0 | GST-JMJD2C(1-420) H3K9me3 demethylation, DELFIA europium | inhibition, % at 2.35 µM | 330,000 compounds, 0.069% hits | AID 2099;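 active means more than half of a compound's replicate wells show inhibition beyond 50%, single wells judged on their own value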;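 further: signal counts dimethyl H3K9 product captured on neutravidin plate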
ADAM10 ctr – counter-screen for ADAM17 exosite inhibitors: inhibitors of human ADAM10 | 2,900 compounds, 47% hits | recombinant ADAM10, EDANS/DABCYL FRET peptide cleavage, 3 h | inhibition, % at 6.95 µM | shares compounds with ADAM17 inh;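 active means mean inhibition over the triplicate runs exceeds the activity threshold set in the earlier primary screen, cut at about 20% in these data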
ADAM17 confirm – confirmation of inhibitors of human ADAM17; shares compounds with ADAM17 inh; recombinant ADAM17, EDANS/DABCYL QFRET peptide cleavage; inhibition, % at 6.95 µM; 2,900 compounds, 65% hits; AID 743257;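 active means mean inhibition across replicates above the hit cutoff set in the primary screen, cut at about 8.5% in these data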
A number is an active result. The list is not random: actives were taken first. Their share in the collection is about 2.5%.

`COc1ccc(C)cc1NC(=O)CN(C)S(=O)(=O)c1ccc2c(c1)CCCN2C(C)=O` gave NR2E3 ag-1 inactive, ADAM17 inh 9.0, NR2E3 ag-2 inactive, KLK7 zymogen act inactive, ADAM10 inh inactive, GASC-1 inh inactive, ADAM10 ctr inactive and ADAM17 confirm inactive.
For CCOC(=O)c1cc2nc(-c3ccccc3)cc(C)n2n1 the results were NR2E3 ag-1 inactive, ADAM17 inh inactive, NR2E3 ag-2 inactive, KLK7 zymogen act inactive, ADAM10 inh inactive and GASC-1 inh inactive.
For Cc1ccccc1NS(=O)(=O)c1cc(C(=O)NCc2ccco2)ccc1C the results were NR2E3 ag-1 inactive, ADAM17 inh inactive, NR2E3 ag-2 inactive, KLK7 zymogen act inactive, ADAM10 inh inactive and GASC-1 inh inactive.
Screening CC(C)C[C@H](NC1(C(=O)NCCc2c[nH]c3ccccc23)CCC1)C(=O)NCCCc1ccccc1 returned ADAM17 inh 8.8, ADAM10 inh inactive, ADAM10 ctr inactive and ADAM17 confirm inactive.
`COc1cc2c(cc1OC)C(c1ccccc1)CC2=O` (stereo not drawn) gave NR2E3 ag-1 inactive, ADAM17 inh inactive, NR2E3 ag-2 inactive, KLK7 zymogen act inactive, ADAM10 inh inactive and GASC-1 inh inactive.
CCc1cc2c(nc1CC)CCCN2S(=O)(=O)c1ccc(OC)cc1 was read as ADAM17 inh 10.9, KLK7 zymogen act inactive, ADAM10 inh inactive, ADAM10 ctr inactive and ADAM17 confirm inactive.
Oc1ccc(C=Nc2cccc3ncccc23)c(O)c1 was read as NR2E3 ag-1 inactive, ADAM17 inh inactive, NR2E3 ag-2 inactive, KLK7 zymogen act inactive, ADAM10 inh inactive and GASC-1 inh inactive.
CN(C(=O)COC(=O)C1CCN(S(=O)(=O)c2c(Cl)cccc2Cl)CC1)C1CCCCC1 was read as NR2E3 ag-1 inactive, ADAM17 inh inactive, NR2E3 ag-2 inactive, KLK7 zymogen act inactive, ADAM10 inh inactive and GASC-1 inh inactive.
For COc1ccc(NC(=O)c2ccc(OC)c(S(=O)(=O)N3CCCCC3C)c2)cn1 (stereo not drawn) the results were NR2E3 ag-1 inactive, ADAM17 inh inactive, NR2E3 ag-2 inactive, KLK7 zymogen act inactive and ADAM10 inh inactive.
For CC1(Cc2ccc(OC(F)(F)F)cc2)C(=O)Nc2ccc(OC(F)(F)F)cc21 (stereo not drawn) the results were ADAM17 inh 10.6, NR2E3 ag-2 inactive, KLK7 zymogen act inactive, ADAM10 inh inactive, ADAM10 ctr 50.8 and ADAM17 confirm 25.4.
CCSc1ccc([C@@H]2[C@H]3C(=O)N(C)C(=O)[C@H]3[C@]3(C(=O)OC)CCCCN23)cc1OC was read as NR2E3 ag-1 inactive, ADAM17 inh 10.8, NR2E3 ag-2 inactive, KLK7 zymogen act inactive, ADAM10 inh inactive, GASC-1 inh inactive, ADAM10 ctr 26.0 and ADAM17 confirm 12.7.
Cc1ccccc1C(=O)N1CCN(c2ccc(NC(=O)c3cccnc3)cc2)CC1 was read as NR2E3 ag-1 inactive, ADAM17 inh inactive, NR2E3 ag-2 inactive, KLK7 zymogen act inactive, ADAM10 inh inactive and GASC-1 inh inactive.
CCn1c(COC(=O)CNC(=O)c2ccccc2F)nc2cc(S(=O)(=O)N(C)C)ccc21 was read as NR2E3 ag-1 inactive, ADAM17 inh inactive, NR2E3 ag-2 inactive, KLK7 zymogen act inactive, ADAM10 inh inactive and GASC-1 inh inactive.
Screening COc1cc(/C=N/n2c(-c3ccc4c(c3)NC(=O)CO4)csc2=Nc2cccc(C)c2)ccc1O returned NR2E3 ag-1 inactive, ADAM17 inh 9.3, NR2E3 ag-2 inactive, KLK7 zymogen act inactive, ADAM10 inh inactive, GASC-1 inh inactive, ADAM10 ctr inactive and ADAM17 confirm 9.8.
